Screens (PubChem)
NPY1 pot ag: potentiators or agonists of human neuropeptide Y receptor Y1; NPY-Y1 expressing cells, potentiator/agonist activation; activation, % at 3.6 µM; 220,000 compounds, 0.37% hits; in the data active = activation above about 33%, passing the limit was not always enough;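 also: cells stimulated with NPY at EC10 then isoproterenol at EC100; 0% = low agonist plus stimulus and 100% = saturating agonist plus stimulus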
Target sequence (P25929 whole entry, looked up): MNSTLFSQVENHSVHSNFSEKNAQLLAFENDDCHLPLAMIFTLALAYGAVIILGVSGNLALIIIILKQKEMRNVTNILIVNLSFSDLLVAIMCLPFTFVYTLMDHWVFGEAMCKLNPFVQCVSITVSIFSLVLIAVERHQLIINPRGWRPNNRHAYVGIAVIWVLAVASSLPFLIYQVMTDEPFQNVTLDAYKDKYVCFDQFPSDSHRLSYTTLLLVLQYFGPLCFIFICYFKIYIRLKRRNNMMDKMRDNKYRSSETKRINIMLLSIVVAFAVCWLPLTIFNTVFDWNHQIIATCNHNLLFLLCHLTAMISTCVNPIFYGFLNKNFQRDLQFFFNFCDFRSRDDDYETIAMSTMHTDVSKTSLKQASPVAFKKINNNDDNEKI
NPY2 pot ag: potentiators or agonists of human neuropeptide Y receptor Y2; cells expressing NPY-Y2, potentiator/agonist read-out; activation, % at 3.6 µM; 220,000 compounds, 0.45% hits; AID 1359; in the data active = activation above about 27%;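 also: cells stimulated with NPY near EC25 plus isoproterenol at EC100; 0% = vehicle plus submaximal agonist and 100% = vehicle plus saturating agonist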
Target sequence (P49146 whole entry, looked up): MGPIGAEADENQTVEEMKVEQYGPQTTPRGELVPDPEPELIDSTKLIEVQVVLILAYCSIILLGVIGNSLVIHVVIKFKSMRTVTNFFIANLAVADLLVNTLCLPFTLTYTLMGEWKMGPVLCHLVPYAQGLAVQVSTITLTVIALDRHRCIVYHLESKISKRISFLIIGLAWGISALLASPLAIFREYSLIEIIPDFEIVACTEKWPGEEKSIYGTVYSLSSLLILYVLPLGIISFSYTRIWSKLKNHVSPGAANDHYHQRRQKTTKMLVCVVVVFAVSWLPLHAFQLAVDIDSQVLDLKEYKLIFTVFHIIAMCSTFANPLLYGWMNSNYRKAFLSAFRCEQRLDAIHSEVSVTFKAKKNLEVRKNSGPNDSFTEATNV
NPY Y1 blocker: antagonists of human neuropeptide Y receptor Y1; P25929; HEK293-CNG Y1 cells, membrane potential fluorescence; NPY at EC95, then isoproterenol; inhibition, % at 3.6 µM; 200,000 compounds, 1% hits; AID 1040;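 active = inhibition above the campaign mean inhibition of all tested compounds plus 3 SD, cut at about 20% in these data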;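 also: 0% = DMSO wells given NPY plus isoproterenol and 100% = isoproterenol alone without NPY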
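Material: HEK293 Y1/CNG channel cell line | Also added: NPY (25 nM), isoproterenol (1 µM), Ro 20-1724 (25 µM) | Compound: One concentration, 3.6 µM, in 0.4% DMSO | Schedule: 3 h dye uptake, 1 h room-temperature compound, 45 min post-isoproterenol | Signal: Membrane-potential fluorescent dye readout | Read-out: % inhibition of NPY effect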
NPY-Y2 antag: antagonists of human neuropeptide Y receptor Y2. P49146. NPY-Y2 expressing cells, antagonist mode. inhibition, % at 2.7 µM. 140,000 compounds, 0.99% hits. AID 793; in the data active = inhibition above about 17%;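 also: 0% = vehicle with agonist challenge and 100% = reference antagonist with challenge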
NPY1 antag ctr: counter-screen for NPY-Y2 antagonists: human NPY-Y1 antagonism. shares compounds with NPY-Y2 antag. inhibition, % at 3.6 µM. cell-based NPY-Y1 antagonism counterscreen. 710 compounds, 19% hits; in the data active = inhibition above about 20%;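 also: cells challenged with NPY then isoproterenol with cAMP sensed through a CNG channel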
NPY2 antag conf: human NPY-Y2 antagonism, confirmation | shares compounds with NPY-Y2 antag | HEK293 NPY-Y2 CNG channel, membrane potential fluorescence | inhibition, % at 2.8 µM | 710 compounds, 32% hits;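 active = mean inhibition of triplicate wells above the hit cutoff set in the primary screen, cut at about 17% in these data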;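 also: 0% = DMSO with NPY challenge and 100% = BIIE0246 high control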
* marks the source's active call; other numbers are inactive results; . = not tested or not shown. Most compounds without a hit are left out; they make up all but 1.9% or so of the library.

SMILES | NPY1 pot ag | NPY2 pot ag | NPY Y1 blocker | NPY-Y2 antag | NPY1 antag ctr | NPY2 antag conf
O=C1CSC(c2nn(-c3ccccc3)cc2-c2cc3ccccc3oc2=O)N1Cc1ccco1 (stereo not given) | -39.0 | -19.7 | 7.4 | 18.1* | 2.0 | 6.5
Cc1cc(C)c2c(-n3cccc3)nn(C)c2n1 | 7.6 | 7.0 | -3.7 | 1.3 | . | .
CCCCNC(=O)N1CCc2ccccc2C1 | -5.9 | 9.2 | 5.2 | 0.9 | . | .
CCCCn1c(SCC(=O)N2CCN(c3ccccc3)CC2)nc2ccsc2c1=O | -5.1 | -3.5 | 6.4 | 20.4* | 25.0* | 13.6
COC(=O)c1c(NC(=O)CCNCc2ccco2)sc2c1CCC2 | -38.4 | -33.1 | . | . | . | .
CCCCOP(=O)(OCCCC)C(Nc1ccccc1)c1ccc2c(c1)OCO2 (stereo not given) | -5.4 | -1.4 | 16.0 | 18.7* | 13.4 | 8.0
Cc1sc2nc(COC(=O)CNC(=O)c3ccc(C(C)(C)C)cc3)[nH]c(=O)c2c1C | -30.6 | -3.8 | 9.3 | 5.6 | . | .
C/C(=C\C(=O)c1ccncc1)Nc1ccccc1O | 7.8 | 11.5 | 1.5 | 17.8* | 1.2 | 7.5
COc1cc(C(=O)NCC(=O)N/N=C/c2ccc(OC(=O)c3ccco3)cc2)cc(OC)c1OC | 5.9 | 5.7 | -5.8 | . | . | .
COc1cccc(-c2cc(C(=O)N3CCCc4ccccc43)no2)c1 | -25.4 | 0.5 | 17.1 | 19.4* | 17.1 | 9.3
CCOC(=O)N1CCN(C(=O)c2cnn3c(C(F)F)cc(-c4ccc(C)cc4)nc23)CC1 | -23.8 | -22.5 | -1.6 | 17.2* | 3.2 | 3.2
COC(=O)c1cc(Cl)c(NC(=O)C(C)C)cc1OC | -13.8 | -5.0 | 4.6 | . | . | .
CCn1c(/C=C/Nc2ccccc2)[n+](CC)c2cc(Cl)c(Cl)cc21 | 0.0 | 4.4 | 7.7 | 34.6* | 13.3 | 14.8
CC(C)Cn1c(SCC(=O)N2CCCCC2)nc2ccccc2c1=O | -18.2 | -12.2 | 22.0* | 23.8* | . | .
O=C(O)CN(C1CCCCC1)S(=O)(=O)c1ccc(F)cc1 | 2.2 | -6.5 | 15.8 | . | . | .
COc1ccc(-c2cc(-c3ccccc3)c(C#N)c(S(C)=O)n2)cc1 (stereo not given) | 72.0* | 76.1* | -18.3 | -0.5 | . | .
O=C(COC(=O)CCSc1ccc(Cl)cc1)NCc1ccc(Cl)cc1 | -33.4 | -25.1 | 10.9 | 8.8 | . | .
COc1cc(/C=N/NC(=O)c2cccs2)ccc1OCc1ccccc1 | -47.1 | -27.2 | -0.7 | 3.6 | . | .
Oc1cccc(NC(=S)Nc2cccnc2)c1 | 61.6* | 60.3* | 6.3 | 0.6 | . | .
COc1ccc(CCNC(=O)CCC(=O)Nc2nnc(C(C)C)s2)cc1OC | 10.8 | -2.4 | -0.2 | -0.9 | . | .
CC(=O)Nc1ccc(OCC(O)CNC2CCCC2)cc1 (stereo not given) | -4.7 | -3.0 | 4.2 | 1.3 | . | .
C=CCc1ccc(OCCOc2cccc3ccc(C)nc23)c(OC)c1 | -18.0 | -6.0 | 4.8 | 5.4 | . | .
CCOC(=O)c1cc(-c2ccccc2)sc1NC(=O)CC | -28.0 | -5.4 | 1.0 | 21.5* | 0.6 | 0.4
O=C(CSc1ncn(-c2ccccc2)n1)Nc1ccc2c(c1)OCCO2 | -23.7 | -3.5 | 5.2 | 18.1* | 27.0* | 23.5*
CC12CCC(C(=O)N(Cc3ccccc3)Cc3ccccc3)(OC1=O)C2(C)C (stereo not given) | -37.3 | -30.8 | 19.2 | 17.8* | 15.6 | 14.5
SMILES | NPY1 pot ag | NPY2 pot ag | NPY Y1 blocker | NPY-Y2 antag | NPY1 antag ctr | NPY2 antag conf
CCC(c1nnnn1Cc1ccc2c(c1)OCO2)N1CCN(c2ccc(F)cc2)CC1 (stereo not given) | 0.8 | 8.5 | 15.4 | 19.1* | 8.3 | 8.1
CC(C)(O)C(=O)NN(C(=O)c1ccccc1)c1ccc2ccccc2c1 | 13.5 | -3.3 | 4.7 | -1.3 | . | .
COc1cc(/C=N/NC(=O)CN(CCc2ccccc2)S(=O)(=O)c2ccc(NC(C)=O)cc2)cc(OC)c1OC | -3.9 | 1.3 | -2.9 | -0.3 | . | .
CCOC(=O)C1=C(C)NC(=O)NC1c1cc(Br)c(O)c(OC)c1 (stereo not given) | 10.4 | -6.1 | -2.7 | 0.6 | . | .
COc1ccc(OC)c(-c2cc(C(=O)N3CCCc4ccccc43)no2)c1 | -33.4 | -30.6 | 18.7 | 17.5* | 9.8 | 5.4
c1ccc(CN2C3=NCCN3c3ccccc32)cc1 | -18.5 | -1.7 | 3.5 | 3.4 | . | .
CC(C)CCC(C)N=Cc1c(O)n(Cc2ccccc2)c(=O)c2ccccc12 (stereo not given) | -19.8 | -3.0 | 13.7 | 21.3* | 26.6* | 20.8*
O=C(COC(=O)c1cc2ccccc2cc1O)NC(=O)NCc1ccco1 | -15.2 | -29.1 | 20.6* | . | . | .
CCN(CC)CC(C)(C)COC(=O)c1oc2ccccc2c1C | -2.0 | -3.3 | . | . | . | .
CC(=O)c1cc(CC=C(C)C)c(O)c(CC=C(C)C)c1O | -12.7 | -5.8 | 9.3 | 24.5* | 9.4 | 15.2
CC(C)OC(=O)/C(=C/c1ccc2c(c1)c1ccccc1n2C)NC(=O)c1ccccc1 | -15.0 | -16.6 | 1.9 | 20.7* | 6.3 | 19.8*
Cc1ccc(SCC(=O)NC(=O)Nc2ccc3c(c2)OCCO3)cc1C | -28.2 | 1.4 | 1.3 | 19.2* | 8.5 | 13.7
CCn1c(/C=C/N(C(C)=O)c2ccccc2)[n+](CCCS(=O)(=O)[O-])c2cc(Cl)c(Cl)cc21 | -13.3 | -6.4 | 1.0 | . | . | .
CCOC(=O)c1c(CSCc2ccccc2)oc2ccc(O)c(CN(C)C)c12 | 20.4 | -20.8 | . | . | . | .
O=C(Nc1ccc(F)cc1F)c1ccc(COc2c(F)c(F)cc(F)c2F)o1 | -39.9 | -27.3 | 10.5 | 17.6* | 9.6 | 8.8
CCOC(=S)SCC(=O)N1CCc2cc(OC)ccc2C1C1C(=O)CCCC1=O (stereo not given) | -10.0 | -3.2 | 0.4 | 1.9 | . | .
Cc1nc(CSc2nc3[nH]ncc3c(=O)n2-c2ccccc2)cs1 | -4.3 | -11.3 | 2.5 | 4.8 | . | .
Nc1c(C(=O)NCc2ccc3c(c2)OCO3)c2nc3ccccc3nc2n1CCCN1CCOCC1 | -10.1 | -4.9 | 12.0 | 19.1* | 17.4 | 7.1
CC(C)NC(=O)CSc1nncn1-c1ccccc1 | 5.2 | 2.6 | 0.6 | 18.2* | 0.1 | 1.0
COCCCNC(=O)[C@H](CSCc1ccccc1)N1Cc2ccccc2C1=O | -5.4 | -15.2 | . | . | . | .
COc1ccc(C(=O)N2CCN(C(C)=O)CC2)cc1S(=O)(=O)N1CCOCC1 | -0.5 | 0.7 | 4.4 | . | . | .
COc1ccccc1NS(=O)(=O)c1cc(NC(=O)Nc2ccccc2)ccc1N1CCCCC1 | 57.5* | 46.1* | -8.7 | 0.5 | . | .
